The nature of data set [1]: Mean residence time in ICR mouse at 10 mg/kg, iv after 5 mins to 6 hrs. It counts as ADME, organism-based. As to conditions: in vivo.
Data set [2] in a line: Oral bioavailability in ICR mouse at 10 mg/kg after 5 mins to 6 hrs. It counts as ADME, organism-based. Conditions: in vivo.
Data set [3] in a line: Terminal half life in ICR mouse at 10 mg/kg, po after 5 mins to 6 hrs. It counts as ADME, organism-based. As to conditions: in vivo, read-out: beta t1/2.
Data set [4] is described as follows: AUClast in ICR mouse at 10 mg/kg, po after 5 mins to 6 hrs. It counts as ADME, organism-based. On the set-up: dose 10 mg/kg, time upper 6 hr, time lower 0.083 hr, route oral. Conditions: in vivo.
The nature of data set [5]: Volume of distribution at steady state in ICR mouse at 10 mg/kg, iv after 5 mins to 6 hrs. It counts as ADME, organism-based. As to conditions: in vivo, read-out: Vdss.
A short description of data set [6]: Tmax in ICR mouse at 10 mg/kg, po after 5 mins to 6 hrs. It counts as ADME, organism-based. As to conditions: in vivo.
Data set [7] can be described thus: Cmax in ICR mouse at 10 mg/kg, po after 5 mins to 6 hrs. Conditions: in vivo. It counts as ADME, organism-based. On the set-up: dose 10 mg/kg, route oral.
In data set [8] the test system is Staphylococcus aureus. In words: Antibacterial activity against Staphylococcus aureus incubated for 18 hrs by agar dilution method. It counts as functional. For orientation: In agar dilution, organisms are placed on agar that contains the substance at set levels.
The nature of data set [9]: Clearance in ICR mouse at 10 mg/kg, iv after 5 mins to 6 hrs. It counts as ADME, organism-based. Conditions: in vivo.
Data set [10] has as its system Staphylococcus aureus. In words: Antibacterial activity against methicillin-resistant Staphylococcus aureus incubated for 18 hrs by agar dilution method. It counts as functional. The gist of the method:
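Agar dilution. Strains were grown 18 h at 37 °C with shaking in Fleisch extract broth (beef extract 1%, peptone 1%, NaCl 0.3%, Na₂HPO₄ 0.2%, pH 7.4–7.5), then diluted 100-fold. Plates incubated 37 °C, 18 h. MIC is the lowest concentration preventing growth.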

The target of data set [11] is T1, Enoyl-[acyl-carrier-protein] reductase [NADPH] FabI (Staphylococcus aureus, UniProt Q6GI75).
T1 sequence (Q6GI75 whole entry): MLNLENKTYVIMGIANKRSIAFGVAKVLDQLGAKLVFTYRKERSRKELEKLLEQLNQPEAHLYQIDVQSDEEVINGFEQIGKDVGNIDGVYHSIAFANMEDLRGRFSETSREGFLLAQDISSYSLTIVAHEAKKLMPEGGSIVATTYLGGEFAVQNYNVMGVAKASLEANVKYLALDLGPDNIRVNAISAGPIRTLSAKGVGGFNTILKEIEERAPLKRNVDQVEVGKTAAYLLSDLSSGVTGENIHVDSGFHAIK
In words: Inhibition of Staphylococcus aureus FabI assessed as reduction in inhibition of reduction of trans-2-octenoyl N-acetylcysteamine substrate by spectrophotometry.

Data set [12] can be described thus: AUC (0 to infinity) in ICR mouse at 10 mg/kg, iv after 5 mins to 6 hrs. It counts as ADME, organism-based. On the set-up: dose 10 mg/kg, time infinity, route intravenous. Conditions: in vivo.
Data set [13] in a line: Terminal half life in ICR mouse at 10 mg/kg, iv after 5 mins to 6 hrs. It counts as ADME, organism-based. Conditions: in vivo, read-out: beta t1/2.
A short description of data set [14]: AUC (0 to infinity) in ICR mouse at 10 mg/kg, po after 5 mins to 6 hrs. It counts as ADME, organism-based. On the set-up: dose 10 mg/kg, time infinity, route oral. Conditions: in vivo.
Data set [15] is described as follows: AUClast in ICR mouse at 10 mg/kg, iv after 5 mins to 6 hrs. It counts as ADME, organism-based. On the set-up: time lower 0.083 hr, dose 10 mg/kg, time upper 6 hr, route intravenous. Conditions: in vivo.

Converted amounts (≈) assume the structure as drawn.

What is called MRT is a mean duration of stay, worked out from the concentration-time curve. By bioavailability is commonly meant dose-corrected exposure relative to a reference, in per cent. Broadly, the AUC(0-t) is the area under the concentration-time curve up to a stated or last time point. As usually defined, the Tmax is the time at which the peak concentration occurs. In general, Cmax refers to the peak of the concentration-time curve. By MIC is commonly meant the lowest concentration found to suppress growth. The clearance is a measure of how efficiently the substance is removed, as volume per time. Lower therefore signals inefficient removal. For orientation: IC50 means the point on the concentration scale where inhibition reaches its midpoint. One may read the AUC(0-inf) as the area under the concentration-time curve extrapolated to infinity.

`Cc1ccc(Oc2cn(C)c(COc3ccccc3)cc2=O)c(C)c1`: the MRT in data set [1] was 36.5 min. For the same molecule, the bioavailability in data set [2] is 41.9%. In addition, the half-life in [3] is 33.9 min; in [13], 47.9 min. The AUC(0-t) in data set [4] was 2480 ng·h/mL; in data set [15], 5910 ng·h/mL. Moreover, the Vd in data set [5] worked out at 1.03 L/kg. Also, the time to peak (Tmax) in data set [6] is 5 min. Moreover, the highest level in [7] (Cmax) was 4040 ng/mL. Further, the MIC against Staphylococcus aureus [8] and in the data set with Staphylococcus aureus [10] was 0.049 µg/mL (≈ 0.146 µM) in each case. The same molecule had a clearance in data set [9] of 28.1 mL/min/kg. The IC50 in [11] amounted to 80 nM. For the same molecule, the total exposure AUC(0-inf) in [12] is 5920 ng·h/mL; in data set [14], 2490 ng·h/mL.

Values taken from ChEMBL document CHEMBL3621046, “Discovery of a potent enoyl-acyl carrier protein reductase (FabI) inhibitor suitable for antistaphylococcal agent” (Bioorg Med Chem Lett, 2015).
